Measured values reported in the M2OR odorant receptor database.

The molecules below were run against T1, OR5P3 (Homo sapiens) (UniProt Q8WZ94). Conditions: stereoisomer not certain.
T1 sequence (whole entry): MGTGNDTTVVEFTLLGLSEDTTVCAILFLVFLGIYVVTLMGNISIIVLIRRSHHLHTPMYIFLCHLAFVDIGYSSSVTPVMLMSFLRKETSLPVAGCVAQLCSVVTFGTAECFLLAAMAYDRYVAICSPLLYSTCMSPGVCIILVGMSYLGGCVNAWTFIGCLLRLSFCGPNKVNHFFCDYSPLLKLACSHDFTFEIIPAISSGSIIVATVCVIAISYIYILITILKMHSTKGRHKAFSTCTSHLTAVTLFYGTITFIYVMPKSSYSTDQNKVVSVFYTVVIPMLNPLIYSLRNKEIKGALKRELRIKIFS
In short: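 Assay methods differ from source to source, frequently being transient luciferase assays in mammalian cell lines. For each receptor–molecule pair, the label responsive (active) applies when the original authors judged the measured signal statistically different from baseline, and non-responsive (inactive) applies otherwise.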

Q: `CCCCCCO` was tested. Which “odorant receptor agonist call” value did it give?
A: active

Q: Which “odorant receptor agonist call” value does the source give for `c1ccccc1` here?
A: inactive

Q: How did the “odorant receptor agonist call” value turn out when `CCCCCC(=O)CC` was run?
A: inactive

Q: For `C=CCOC(=O)CCCCCC`, which “odorant receptor agonist call” value is on record?
A: inactive

Q: How did the “odorant receptor agonist call” value turn out when `CCC(C(=O)O)c1ccccc1` (stereo not given) was run?
A: inactive

Q: Which “odorant receptor agonist call” value does the source give for `CCCCCCCCCCO` here?
A: inactive

Q: With `CCCCCCCCCO` as the molecule, how does the “odorant receptor agonist call” value read?
A: inactive

Q: `CCCCC(C)=O` was tested. Which “odorant receptor agonist call” value did it give?
A: inactive

Q: How did the “odorant receptor agonist call” value turn out when `CC(C)=CCCC(C)CCO` (stereo not given) was run?
A: inactive

Q: With `CCCCCC1=C(C)CCC1=O` as the molecule, how does the “odorant receptor agonist call” value read?
A: inactive

Q: How did the “odorant receptor agonist call” value turn out when `CCCCCCCCCS` was run?
A: inactive

Q: For `CC(=O)OCC=C(C)C`, which “odorant receptor agonist call” value is on record?
A: inactive

Q: How did the “odorant receptor agonist call” value turn out when `CCCCCCC(=O)[O-].[H+]` was run?
A: inactive

Q: For `CC(C)=CCCC(C)=CCO`, which “odorant receptor agonist call” value is on record?
A: inactive

Q: For `CC12CCC(CC1=O)C2(C)C` (stereo not given), which “odorant receptor agonist call” value is on record?
A: inactive

Q: `O=C(c1ccccc1)c1ccccc1` was tested. Which “odorant receptor agonist call” value did it give?
A: inactive

Q: For `C=C(C)C1CCC(C)C(=O)C1` (stereo not given), which “odorant receptor agonist call” value is on record?
A: inactive

Q: `CCCCOC=O` was tested. Which “odorant receptor agonist call” value did it give?
A: inactive

Q: `CC(=O)Oc1ccccc1` was tested. Which “odorant receptor agonist call” value did it give?
A: inactive

Q: For `CCCCCOC(=O)CCCCC`, which “odorant receptor agonist call” value is on record?
A: inactive

Q: Which “odorant receptor agonist call” value does the source give for `CCCC(C)=O` here?
A: inactive

Q: With `CCCCCCCCCC(=O)[O-].[H+]` as the molecule, how does the “odorant receptor agonist call” value read?
A: inactive

Q: With `CCCCCCCC(C)=O` as the molecule, how does the “odorant receptor agonist call” value read?
A: inactive

Q: For `CCCCCCC(C)=O`, which “odorant receptor agonist call” value is on record?
A: inactive

Q: For `O=C1Cc2ccccc2O1`, which “odorant receptor agonist call” value is on record?
A: inactive

Q: With `CCCCCCCCC(=O)O` as the molecule, how does the “odorant receptor agonist call” value read?
A: inactive

Q: Which “odorant receptor agonist call” value does the source give for `CCCCOC(=O)C(C)OC(=O)CCC` (stereo not given) here?
A: inactive

Q: `O=C1CCOc2ccccc21` was tested. Which “odorant receptor agonist call” value did it give?
A: inactive

Q: With `CCCCCO` as the molecule, how does the “odorant receptor agonist call” value read?
A: inactive

Q: Which “odorant receptor agonist call” value does the source give for `CCCCCCCO` here?
A: active
